Measured values collected from several papers.
Protocols differ between the studies behind these lines.
Target: Serine/threonine-protein kinase Chk1 (CHEK1, Homo sapiens, UniProt O14757)
Residues used in one study (O14757 1-476): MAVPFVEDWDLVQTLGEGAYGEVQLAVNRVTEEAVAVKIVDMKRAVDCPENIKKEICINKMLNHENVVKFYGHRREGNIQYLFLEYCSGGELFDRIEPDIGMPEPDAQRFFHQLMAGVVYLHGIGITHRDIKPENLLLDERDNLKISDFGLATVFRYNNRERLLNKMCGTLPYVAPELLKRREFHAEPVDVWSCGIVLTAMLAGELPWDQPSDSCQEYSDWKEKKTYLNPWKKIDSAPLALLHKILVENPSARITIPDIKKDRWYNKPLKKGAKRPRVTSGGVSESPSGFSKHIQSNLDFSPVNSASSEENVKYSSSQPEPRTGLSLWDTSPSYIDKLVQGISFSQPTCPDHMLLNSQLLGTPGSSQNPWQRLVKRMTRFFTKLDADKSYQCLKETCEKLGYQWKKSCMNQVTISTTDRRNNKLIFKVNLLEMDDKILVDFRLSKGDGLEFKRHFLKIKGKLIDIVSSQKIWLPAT

| SMILES | test | conditions | endpoint | value |
| --- | --- | --- | --- | --- |
| Cn1c(=O)n(-c2ccc(C(C)(C)C#N)cc2)c2c3cc(-c4cnc5ccccc5c4)ccc3ncc21 | enzyme activity, inhibitor | 10 µM | remaining activity | 146% |
| Nc1c(C(=O)NCc2ccc(C(=O)NCCCC3CCCCC3)cc2)cnn1-c1ccccc1 | cell-free assay, competition with immobilised ligand | 0.1 µM | remaining binding | 100% |
| COc1cc(Nc2cnc(C#N)c(O[C@H](C)CN(C)C)n2)ncc1-c1cnn(C)c1 | enzyme activity, inhibitor, radiometric | 1 µM | remaining activity | 17% |
| CN(C)C1CCN(CC#Cc2nn(C3CCCC3)c3nc(NCc4ccccc4)ncc23)C1 (stereo not drawn) | enzyme activity, inhibitor, FRET | 0.1 µM | inhibition | 2% |
| Cc1ccc(NC(=O)c2ccc(C)c(C(F)(F)F)c2)cc1C#Cc1nn(C2CCC(O)CC2)c2ncnc(N)c12 (stereo not drawn) | cell-free assay | 10 µM | remaining signal | 114% |
| CC(C)(C)c1nc2c(s1)c1nc(N)ncc1c1ccc(NS(=O)(=O)c3c(F)cccc3F)c(F)c12 | enzyme activity, inhibitor, radiometric | 1 µM | remaining activity | 94% |
| Nc1nc(Nc2ccccc2)sc1C(=O)c1c(F)cccc1F | enzyme activity, inhibitor | 10 µM | remaining activity | 86% |
| COCCOc1nc(-c2ccc(Cl)nc2)nc2c1CN(C(=O)c1ncn3ccccc13)CC2 | cell-free assay, competition with immobilised ligand | 0.1 µM | remaining binding | 100% |
| FC(F)c1nc2ccccc2n1-c1nc(N2CCOCC2)nc(N2CCOCC2)n1 | enzyme activity, inhibitor | 10 µM | remaining activity | 90% |
| O=C(Nc1cnn(-c2csc(C(=O)NC3COC3)c2)c1)Nc1c(F)cccc1Cl | enzyme activity, inhibitor | 5 µM | remaining activity | 141% |
| C[C@@H](c1cccc(C#N)c1)n1cc(Cl)cc(C(N)=O)c1=N | cell-free assay, competition with immobilised ligand | 1 µM | remaining binding | 100% |
| Cc1ccc(NC(=O)c2ccc(CN3CCN(C)CC3)cc2)cc1Nc1nc(-c2cccnc2)cs1 | cell-free assay | 0.5 µM | remaining signal | 110% |
| Nc1ncnc2occ(-c3ccc(NC(=O)Nc4cc(C(F)(F)F)ccc4F)cc3)c12 | cell-free assay, inhibitor | 20 µM | remaining signal | 100% |
| CNC(=O)Nc1ccc2c(c1)[C@@]1(CC2)OC(=O)N(CC(=O)N(Cc2ccc(F)cc2)[C@@H](C)C(F)(F)F)C1=O | cell-free assay, competition with immobilised ligand | 1 µM | remaining binding | 100% |
| C#Cc1cccc(Nc2ncnc3cc(OCCOC)c(OCCOC)cc23)c1 | cell-free assay | 0.5 µM | remaining signal | 95.1% |
| Nc1cnc(N2CCc3cc(S(=O)(=O)Nc4c(F)cc(Cl)cc4F)cc(N4CCCC4=O)c32)nc1 | cell-free assay, competition with immobilised ligand | 1 µM | remaining binding | 95% |
| C[S+]([O-])c1ccc(-c2nc(-c3ccncc3)c(-c3ccc(F)cc3)[nH]2)cc1 (stereo not drawn) | cell-free assay | 0.5 µM | remaining signal | 97.3% |
| COc1cc(Cl)c(C(=O)N[C@@H](CN[C@H]2CC[C@@H](N)CC2)Cc2ccc(C#N)cc2)cc1-c1ccc(CN[C@H](C)c2ccc(C)cc2)o1 | enzyme activity, inhibitor | 1 µM | remaining activity | 100% |
| N#CC1(c2ccccn2)CCN(Cc2cc(C(=O)N3CCCC3)c(=O)n3ccccc23)CC1 | cell-free assay, competition with immobilised ligand | 1 µM | remaining binding | 90% |
| Cc1cnc(NC2CCOCC2)nc1-n1cnc(C(=O)NC(CN)c2cc(F)cc(Cl)c2)c1 (stereo not drawn) | enzyme activity, inhibitor, radiometric | 1 µM | remaining activity | 35% |
| COc1cc2c(Nc3ccc(Br)cc3F)ncnc2cc1OCC1CCN(C)CC1 | cell-free assay | 0.5 µM | remaining signal | 94.4% |
| CS(=O)(=O)NCC[C@H](NC(=O)c1cncc2c1cnn2-c1ccc(F)cc1)c1ccnc(S(C)(=O)=O)c1 | cell-free assay, competition with immobilised ligand | 1 µM | remaining binding | 97% |
| Clc1ccc(Nc2nnc(Cc3ccncc3)c3ccccc23)cc1 | cell-free assay | 0.5 µM | remaining signal | 96.5% |
| CC(C)(O)[C@H]1CC[C@H](Nc2ccc3ncc(-c4cccc(C(F)(F)F)c4)n3n2)CC1 | enzyme activity, inhibitor | 1 µM | remaining activity | 94.2% |
